Experimental data reported in ChEMBL document CHEMBL1148921, “Steroidal glycosides from the bulbs of Ornithogalum thyrsoides” (J Nat Prod, 2004).
Values after ≈ are worked out from the molar mass of the structure shown.

Assays:
HSC-2 = experiment: Cytotoxicity against human HSC2 cells after 24 hrs by MTT assay; format: functional, cell-based; settings: HSC-2, 24 h
Procedure, shortened: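 HSC-2 monolayers kept in DMEM with 10% heat-inactivated FBS at 37 °C, 5% CO2. Trypsinized cells plated, grown 24 h, PBS-washed, exposed 24 h with or without compound. After PBS wash, 0.2 mg/mL MTT in DMEM/10% FBS for 4 h; cells lysed in DMSO and absorbance taken as relative viable cell number. IC50 reported.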

HL-60 = experiment: Cytotoxicity against human HL60 cells after 72 hrs by MTT assay; format: functional, cell-based; settings: HL-60, 72 h
Procedure, shortened: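 HL-60 leukemia cells seeded in 96-well plates, held 24 h at 37 °C in 5% CO2/air, then given sample in EtOH-H2O (1:1) to final 0.1-20 µg/mL; solvent alone for controls. Exposure 72 h, then MTT for 4 h at 37 °C; cells and formazan pelleted, formazan dissolved in DMSO, A550 read. Triplicate; IC50 = concentration cutting viable cell number by 50%.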

Row | SMILES | IC50 (HSC-2) | IC50 (HL-60)
1 | COc1cc(C(=O)OC[C@H]2O[C@@H](O[C@@H]3C[C@H](O)C[C@@H]4CC[C@H]5[C@@H]6C[C@H](O[C@@H]7O[C@H](CO)[C@@H](O)[C@H](O)[C@H]7O)[C@H]([C@H](C)[C@@H](O)CCC(C)C)[C@@]6(C)CC[C@@H]5[C@]43C)[C@H](O)[C@@H](O)[C@@H]2O)cc(OC)c1OC | > 100 µg/mL | 5 µg/mL (≈ 5.23 µM)
2 | CC(C)=CC[C@H](O)[C@@H](C)[C@H]1[C@@H](O[C@@H]2O[C@@H](C)[C@H](O)[C@@H](O)[C@H]2O)C[C@H]2[C@@H]3CC[C@H]4C[C@@H](O)C[C@@H](O[C@@H]5O[C@@H](C)[C@H](O)[C@@H](O)[C@H]5O)[C@]4(C)[C@H]3CC[C@]12C | > 100 µg/mL | > 10 µg/mL
3 | CC(C)=CC[C@H](O)[C@@H](C)[C@H]1[C@@H](O[C@@H]2O[C@@H](C)[C@H](O)[C@@H](O)[C@H]2O)C[C@H]2[C@@H]3CC=C4C[C@@H](O)C[C@@H](O[C@@H]5O[C@@H](C)[C@H](O)[C@@H](O)[C@H]5O)[C@]4(C)[C@H]3CC[C@]12C | > 100 µg/mL | 5.1 µg/mL (≈ 7.04 µM)
4 | C[C@@H]1CC[C@@]2(OC1)O[C@H]1C[C@H]3[C@@H]4CC=C5C[C@@H](O)C[C@@H](O[C@@H]6OC[C@H](O)[C@H](O[C@@H]7OC[C@@H](O)[C@H](O)[C@H]7O)[C@H]6O[C@@H]6O[C@@H](C)[C@H](O)[C@@H](O)[C@H]6O)[C@]5(C)[C@H]4CC[C@]3(C)[C@H]1[C@@H]2C | 21.2 µg/mL (≈ 25.2 µM) | 1.9 µg/mL (≈ 2.26 µM)
5 | C[C@@H]1CC[C@@]2(OC1)O[C@H]1C[C@H]3[C@@H]4CC[C@H]5C[C@@H](O)C[C@@H](O[C@@H]6O[C@H](CO)[C@@H](O)[C@H](O)[C@H]6O)[C@]5(C)[C@H]4CC[C@]3(C)[C@H]1[C@@H]2C | 34.6 µg/mL (≈ 58.2 µM) | 1.6 µg/mL (≈ 2.69 µM)
6 | C[C@@H]1CC[C@@]2(OC1)O[C@H]1C[C@H]3[C@@H]4CC=C5C[C@@H](O)C[C@@H](O[C@@H]6OC[C@H](O)[C@H](O)[C@H]6O[C@@H]6O[C@@H](C)[C@H](O)[C@@H](O)[C@H]6O)[C@]5(C)[C@H]4CC[C@]3(C)[C@H]1[C@@H]2C | 19.9 µg/mL (≈ 28.1 µM) | 2.2 µg/mL (≈ 3.1 µM)
7 | COc1cc(C(=O)OC[C@H]2O[C@@H](O[C@@H]3C[C@H](O)C[C@@H]4CC[C@H]5[C@@H]6C[C@H](O[C@@H]7O[C@H](CO)[C@@H](O)[C@H](O)[C@H]7O)[C@H]([C@H](C)[C@@H](O)CC=C(C)C)[C@@]6(C)CC[C@@H]5[C@]43C)[C@H](O)[C@@H](O)[C@@H]2O)cc(OC)c1OC | > 100 µg/mL | > 10 µg/mL
8 | CC(C)CC[C@H](O)[C@@H](C)[C@H]1[C@@H](O[C@@H]2O[C@H](CO)[C@@H](O)[C@H](O)[C@H]2O)C[C@H]2[C@@H]3CC[C@H]4C[C@@H](O)C[C@@H](O[C@@H]5O[C@H](CO)[C@@H](O)[C@H](O)[C@H]5O)[C@]4(C)[C@H]3CC[C@]12C | > 100 µg/mL | > 10 µg/mL
9 | CC(C)CC[C@H](O)[C@@H](C)[C@H]1[C@@H](O[C@@H]2O[C@@H](C)[C@H](O)[C@@H](O)[C@H]2O)C[C@H]2[C@@H]3CC=C4C[C@@H](O)C[C@@H](O[C@@H]5O[C@@H](C)[C@H](O)[C@@H](O)[C@H]5O)[C@]4(C)[C@H]3CC[C@]12C | > 100 µg/mL | > 10 µg/mL
10 | C[C@@H]1O[C@@H](O[C@H]2[C@H](O[C@@H]3C[C@H](O)CC4=CC[C@H]5[C@@H]6C[C@@H]7O[C@]8(C[C@H](O)[C@@H](C)CO8)[C@@H](C)[C@@H]7[C@@]6(C)CC[C@@H]5[C@]43C)OC[C@H](O)[C@@H]2O[C@@H]2OC[C@@H](O)[C@H](O)[C@H]2O)[C@H](O)[C@H](O)[C@H]1O | > 100 µg/mL | > 10 µg/mL
11 | CC(=O)OC[C@H]1O[C@@H](O[C@H]2C[C@H]3[C@@H]4CC[C@H]5C[C@@H](O)C[C@@H](O[C@@H]6O[C@@H](C)[C@H](O)[C@@H](O)[C@H]6O)[C@]5(C)[C@H]4CC[C@]3(C)[C@H]2[C@H](C)[C@@H](O)CCC(C)C)[C@H](O)[C@@H](O)[C@@H]1O | > 100 µg/mL | 5.3 µg/mL (≈ 6.73 µM)
12 | CC(C)CC[C@H](O)[C@@H](C)[C@H]1[C@@H](O[C@@H]2O[C@H](CO)[C@@H](O)[C@H](O)[C@H]2O)C[C@H]2[C@@H]3CC[C@H]4C[C@@H](O)C[C@@H](O[C@@H]5O[C@@H](C)[C@H](O)[C@@H](O)[C@H]5O)[C@]4(C)[C@H]3CC[C@]12C | > 100 µg/mL | > 10 µg/mL
13 | CC(=O)OC[C@H]1O[C@@H](O[C@H]2C[C@H]3[C@@H]4CC[C@H]5C[C@@H](O)C[C@@H](O[C@@H]6O[C@@H](C)[C@H](O)[C@@H](O)[C@H]6O)[C@]5(C)[C@H]4CC[C@]3(C)[C@H]2[C@H](C)[C@@H](O)CCC(C)C)[C@H](O)[C@@H](O)[C@@H]1O[C@@H]1OC[C@](O)(CO)[C@H]1O | > 100 µg/mL | > 10 µg/mL
14 | C[C@@H]1O[C@@H](O[C@H]2[C@H](O[C@@H]3C[C@H](O)CC4=CC[C@H]5[C@@H]6C[C@@H]7O[C@]8(C[C@H](O)[C@@H](C)CO8)[C@@H](C)[C@@H]7[C@@]6(C)CC[C@@H]5[C@]43C)OC[C@H](O)[C@@H]2O)[C@H](O)[C@H](O)[C@H]1O | > 100 µg/mL | 5.2 µg/mL (≈ 7.17 µM)
15 | COc1cc([C@@H]2c3cc4c(cc3[C@@H](O[C@@H]3O[C@@H]5CO[C@@H](C)O[C@H]5[C@H](O)[C@H]3O)[C@H]3COC(=O)[C@H]23)OCO4)cc(OC)c1O [ETOPOSIDE] | 24.4 µg/mL (≈ 41.5 µM) | 0.23 µg/mL (≈ 0.391 µM)
